Source: ChEMBL document CHEMBL1914430, “Synthesis of some new 1,3,5-trisubstituted pyrazolines bearing benzene sulfonamide as anticancer and anti-inflammatory agents” (Bioorg Med Chem Lett, 2011)

How the values were obtained:
Type in all cases: functional
SK-MEL-28 = experiment: Anticancer activity against human SK-MEL-28 cells after 48 hrs; conditions: SK-MEL-28, 48 h; for CC50: read-out: LC50 (the source's name)
Summary of the method: (§1)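 NCI 60-line panel protocol with a 48 h incubation. Per line: GI50 = concentration giving 50% decrease in net cell growth; TGI = total growth inhibition; LC50 = net 50% loss of initial cells. When the level was not reached or was exceeded, the value is given as greater or less than the highest or lowest concentration tested.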

RPMI-8226 = experiment: Anticancer activity against human RPMI8226 cells after 48 hrs; conditions: RPMI-8226, 48 h; summary of the method: as §1
NCI-H322M = experiment: Anticancer activity against human NCI-H322M cells after 48 hrs; summary of the method: as §1
Rattus norvegicus [1] = experiment: Antiinflammatory activity in Wistar rat assessed as inhibition of carrageenan-induced hind paw edema at 20 mg/kg, po administered 30 mins before carrageenan challenge measured after 5 hrs by plethysmometer
Summary of the method: (§2)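 Wistar rats of either sex, 150–175 g, fasted 16 h, n = 6 per group. Compound given orally at 20 mg/kg as a suspension in 1% CMC in water (10 mL/kg); controls got vehicle only. After 30 min, 0.1 mL of 1% carrageenan in saline was injected subplantar into the left hind paw. Paw volume was measured by plethysmometer at 0, 3 and 5 h. Inhibition = (1 − Vt/Vc) × 100, reported as mean ± SEM.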

T47D = experiment: Anticancer activity against human T47D cells after 48 hrs; conditions: for CC50: read-out: LC50 (the source's name)
Summary of the method: (§3)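 NCI ~60 human tumour cell line panel with a 48 h incubation. GI50 is the concentration giving a 50% fall in net growth, TGI gives total growth inhibition, and LC50 gives a net 50% loss of initial cells. An effect not reached or exceeded is reported as greater or less than the highest or lowest concentration tested.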

SF-539 = experiment: Anticancer activity against human SF539 cells after 48 hrs; conditions: SF-539, 48 h; summary of the method: as §1
MDA-MB-468 = experiment: Anticancer activity against human MDA-MB-468 cells after 48 hrs; conditions: MDA-MB-468, 48 h; for CC50: read-out: LC50 (the source's name)
Summary of the method: (§4)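 NCI Drug Evaluation Branch 60-cell-line screen across leukemia, melanoma, lung, colon, CNS, ovarian, renal, prostate and breast panels. The incubation period is 48 h. Parameters are derived from dose–response data: GI50 is the concentration giving 50% decrease in net growth, TGI is total growth inhibition, and LC50 is net 50% loss of initial cells. Values beyond the tested range are reported as greater or less than the maximum or minimum concentration.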

NCI-H226 = experiment: Anticancer activity against human NCI-H226 cells after 48 hrs; conditions: NCI-H226, 48 h; for CC50: read-out: LC50 (the source's name); summary of the method: as §1
MOLT-4 = experiment: Anticancer activity against human MOLT4 cells after 48 hrs; conditions: MOLT-4, 48 h; summary of the method: as §1
HCT-15 = experiment: Anticancer activity against human HCT15 cells after 48 hrs; conditions: HCT-15, 48 h; for CC50: read-out: LC50 (the source's name); summary of the method: as §4
SK-MEL-2 = experiment: Anticancer activity against human SK-MEL-2 cells after 48 hrs; conditions: SK-MEL-2, 48 h; summary of the method: as §1
COLO 205 = experiment: Anticancer activity against human COLO205 cells after 48 hrs; conditions: COLO 205, 48 h; summary of the method: as §4
OVCAR-3 = experiment: Anticancer activity against human OVCAR3 cells after 48 hrs; conditions: OVCAR-3, 48 h; summary of the method: as §1
OVCAR-5 = experiment: Anticancer activity against human OVCAR5 cells after 48 hrs; conditions: OVCAR-5, 48 h; summary of the method: as §1
A498 = experiment: Anticancer activity against human A498 cells after 48 hrs; conditions: A498, 48 h; for CC50: read-out: LC50 (the source's name); summary of the method: as §4
SNB-19 = experiment: Anticancer activity against human SNB19 cells after 48 hrs; conditions: SNB-19, 48 h; for CC50: read-out: LC50 (the source's name); summary of the method: as §1
HOP-62 = experiment: Anticancer activity against human HOP62 cells after 48 hrs; conditions: HOP-62, 48 h; summary of the method: as §4
SNB-75 = experiment: Anticancer activity against human SNB75 cells after 48 hrs; conditions: SNB-75, 48 h; for CC50: read-out: LC50 (the source's name); summary of the method: as §1
NCI/ADR-RES = experiment: Anticancer activity against human NCI/ADR-RES cells after 48 hrs; conditions: for CC50: read-out: LC50 (the source's name); summary of the method: as §1
Rattus norvegicus [2] = experiment: Antiinflammatory activity in Wistar rat assessed as inhibition of carrageenan-induced hind paw edema at 20 mg/kg, po administered 30 mins before carrageenan challenge measured after 3 hrs by plethysmometer; summary of the method: as §2
TK-10 = experiment: Anticancer activity against human TK10 cells after 48 hrs; conditions: TK-10, 48 h; summary of the method: as §3
EKVX = experiment: Anticancer activity against human EKVX cells after 48 hrs; conditions: for CC50: read-out: LC50 (the source's name); summary of the method: as §4
CAKI-1 = experiment: Anticancer activity against human Caki1 cells after 48 hrs; conditions: CAKI-1, 48 h; summary of the method: as §4
HOP-92 = experiment: Anticancer activity against human HOP92 cells after 48 hrs; conditions: HOP-92, 48 h; for CC50: read-out: LC50 (the source's name); summary of the method: as §4
IGROV-1 = experiment: Anticancer activity against human IGROV1 cells after 48 hrs; conditions: IGROV-1, 48 h; summary of the method: as §4
786-0 = experiment: Anticancer activity against human 786-0 cells after 48 hrs; conditions: 786-0, 48 h; for CC50: read-out: LC50 (the source's name); summary of the method: as §4
ACHN = experiment: Anticancer activity against human ACHN cells after 48 hrs; conditions: for CC50: read-out: LC50 (the source's name); summary of the method: as §4
PC-3 = experiment: Anticancer activity against human PC3 cells after 48 hrs; conditions: PC-3, 48 h; for CC50: read-out: LC50 (the source's name); summary of the method: as §1
Malme-3M = experiment: Anticancer activity against human MALME-3M cells after 48 hrs; conditions: for CC50: read-out: LC50 (the source's name); summary of the method: as §4

## Cc1cc(O)c(C2=NN(c3ccc(S(N)(=O)=O)cc3)C(c3ccccc3O)C2)cc1Cl (stereo unspecified)
SK-MEL-28
  GI50: 4.05 µM
  TGI: 13.5 µM
  CC50: 37.8 µM
RPMI-8226
  GI50: 2.39 µM
  LC50 (concentration for net 50% loss of initial cells): > 100 µM
  TGI: 15 µM
NCI-H322M
  GI50: 2.5 µM
  LC50 (net 50% loss of initial cells): 26 µM
  TGI: 7.24 µM
Rattus norvegicus [1]
  inhibition in vivo at 20 mg/kg: 59.5%
T47D
  GI50: 3.18 µM
  TGI: 14.6 µM
  CC50: 64.9 µM
SF-539
  GI50: 1.6 µM
  LC50 (concentration causing net 50% loss of initial cells): 5.69 µM
  TGI: 3.02 µM
MDA-MB-468
  GI50: 2.58 µM
  TGI: 7.92 µM
  CC50: 37.6 µM
NCI-H226
  GI50: 2.21 µM
  TGI: 7.55 µM
  CC50: 86.5 µM
MOLT-4
  GI50: 4.74 µM
  LC50: > 100 µM
  TGI: 34.4 µM
HCT-15
  GI50: 3.64 µM
  TGI: 13.4 µM
  CC50: 44.7 µM
SK-MEL-2
  GI50: 11 µM
  LC50: 67 µM
  TGI: 27.2 µM
COLO 205
  GI50: 1.95 µM
  LC50 (concentration giving net 50% loss of initial cells): 6.43 µM
  TGI: 3.54 µM
OVCAR-3
  GI50: 1.81 µM
  LC50 (concentration giving 50% net loss of initial cells): 11.3 µM
  TGI: 3.73 µM
OVCAR-5
  GI50: 1.73 µM
  LC50: 8.12 µM
  TGI: 3.75 µM
A498
  GI50: 2.79 µM
  TGI: 14.5 µM
  CC50: 46.9 µM
SNB-19
  GI50: 4.33 µM
  TGI: 15.2 µM
  CC50: 39.8 µM
HOP-62
  GI50: 1.93 µM
  LC50 (concentration for 50% net loss of initial cells): 11.7 µM
  TGI: 4.5 µM
SNB-75
  GI50: 1.79 µM
  TGI: 13.6 µM
  CC50: 37.1 µM
NCI/ADR-RES
  GI50: 3.61 µM
  TGI: 14.1 µM
  CC50: 54.1 µM
Rattus norvegicus [2]
  inhibition in vivo at 20 mg/kg: 73.6%
TK-10
  GI50: 3.3 µM
  LC50: 27.2 µM
  TGI: 6.85 µM
EKVX
  GI50: 1.99 µM
  TGI: 7.16 µM
  CC50: 39.7 µM
CAKI-1
  GI50: 1.56 µM
  LC50 (concentration giving 50% net loss of initial cells): 16.6 µM
  TGI: 4.44 µM
HOP-92
  GI50: 1.46 µM
  TGI: 6.51 µM
  CC50: 37.8 µM
IGROV-1
  GI50: 1.63 µM
  LC50 (net 50% loss of initial cells): 37.4 µM
  TGI: 11.2 µM
786-0
  GI50: 2.23 µM
  TGI: 4.21 µM
  CC50: 7.94 µM
ACHN
  GI50: 3.13 µM
  TGI: 11.2 µM
  CC50: 33.4 µM
PC-3
  GI50: 1.33 µM
  TGI: 3.52 µM
  CC50: 9.33 µM
Malme-3M
  GI50: 2.72 µM
  TGI: 7.34 µM
  CC50: 59.2 µM

## Cc1cc(O)c(C2=NN(c3ccc(S(N)(=O)=O)cc3)C(c3ccccc3Cl)C2)cc1Cl (stereo unspecified)
SK-MEL-28
  GI50: 3.39 µM
  TGI: 12.3 µM
  CC50: 52.9 µM
RPMI-8226
  GI50: 2.97 µM
  LC50 (concentration for net 50% loss of initial cells): > 100 µM
  TGI: 8.35 µM
NCI-H322M
  GI50: 2.19 µM
  LC50 (net 50% loss of initial cells): 22 µM
  TGI: 5.06 µM
Rattus norvegicus [1]
  inhibition in vivo at 20 mg/kg: 71.4%
T47D
  GI50: 2.81 µM
  TGI: 10.3 µM
  CC50: 82.3 µM
SF-539
  GI50: 1.79 µM
  LC50 (concentration causing net 50% loss of initial cells): 5.9 µM
  TGI: 3.25 µM
MDA-MB-468
  GI50: 2.22 µM
  TGI: 4.74 µM
  CC50: > 100 µM
NCI-H226
  GI50: 3.03 µM
  TGI: 9.44 µM
  CC50: > 100 µM
MOLT-4
  GI50: 4.04 µM
  LC50: > 100 µM
  TGI: > 100 µM
HCT-15
  GI50: 3.69 µM
  TGI: 16.6 µM
  CC50: > 100 µM
SK-MEL-2
  GI50: 11.9 µM
  LC50: 81.1 µM
  TGI: 31 µM
COLO 205
  GI50: 1.81 µM
  LC50 (concentration giving net 50% loss of initial cells): 6.03 µM
  TGI: 3.31 µM
OVCAR-3
  GI50: 1.89 µM
  LC50 (concentration giving 50% net loss of initial cells): 6.77 µM
  TGI: 3.58 µM
OVCAR-5
  GI50: 1.74 µM
  LC50: 6.23 µM
  TGI: 3.3 µM
A498
  GI50: 5.01 µM
  TGI: 20.5 µM
  CC50: 61.4 µM
SNB-19
  GI50: 3.54 µM
  TGI: 16.3 µM
  CC50: 92.3 µM
HOP-62
  GI50: 2.03 µM
  LC50 (concentration for 50% net loss of initial cells): 8.53 µM
  TGI: 4.16 µM
SNB-75
  GI50: 2.23 µM
  TGI: 8.83 µM
  CC50: 63.6 µM
NCI/ADR-RES
  GI50: 2.7 µM
  TGI: 6.85 µM
  CC50: 38.8 µM
Rattus norvegicus [2]
  inhibition in vivo at 20 mg/kg: 55.3%
TK-10
  GI50: 2.64 µM
  LC50: 33.9 µM
  TGI: 5.86 µM
EKVX
  GI50: 1.95 µM
  TGI: 4.6 µM
  CC50: > 100 µM
CAKI-1
  GI50: 1.78 µM
  LC50 (concentration giving 50% net loss of initial cells): 8.95 µM
  TGI: 3.99 µM
HOP-92
  GI50: 1.94 µM
  TGI: 6.32 µM
  CC50: 3.12 µM
IGROV-1
  GI50: 2.58 µM
  LC50 (net 50% loss of initial cells): 47.2 µM
  TGI: 14 µM
786-0
  GI50: 2.25 µM
  TGI: 4.52 µM
  CC50: 9.1 µM
ACHN
  GI50: 3.34 µM
  TGI: 11 µM
  CC50: 34.3 µM
PC-3
  GI50: 1.58 µM
  TGI: 3.32 µM
  CC50: 6.98 µM
Malme-3M
  GI50: 2.62 µM
  TGI: 6.46 µM
  CC50: > 100 µM
